Measurements: ChEMBL document CHEMBL2385035 (J Med Chem, 2013)

How the values were obtained:
[1] = Apparent permeability in MDCK cells expressing MDR1 at 3 uM after 60 mins by LC-MS/MS analysis; type: ADME, cell-based, Canis lupus familiaris; conditions: dog
Mus musculus [2] = assay: In vivo inhibition of ASBT in C57BL/6J mouse assessed as increase in fecal bile acid excretion measured for 24 hrs; type: functional; conditions: Feces
[3] = Cmax in Sprague-Dawley rat portal vein blood at 10 mg/kg, po; type: ADME, organism-based; parameters: dose 10 mg/kg, route oral
In short: (§1)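 Fed male SD rats given a single oral gavage dose of 10 mg/kg. Maximum parent drug concentration measured in portal vein blood and in systemic blood.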

Mus musculus [4] = assay: In vivo inhibition of ASBT in C57BL/6J mouse assessed as increase in fecal bile acid excretion measured for 24 hrs relative to 264W94; type: functional, Feces; parameters: concentration or dose not given beside the values
[5] = Half life in Sprague-Dawley rat intestine at 10 mg/kg, po; type: ADME, organism-based; parameters: dose 10 mg/kg, route oral
[6] = Drug recovery in Sprague-Dawley rat feces at 10 mg/kg, po; type: ADME, organism-based; parameters: dose 10 mg/kg, route oral; conditions: read-out: Drug recovery
[7] = Cmax in Sprague-Dawley rat systemic blood at 10 mg/kg, po; type: ADME, organism-based; parameters: dose 10 mg/kg, route oral; in short: as §1
[8] = target: T1, Ileal sodium/bile acid cotransporter (Homo sapiens, UniProt Q12908); assay: Inhibition of human ASBT expressed in HEK293 cells assessed as inhibition of [3H]-taurocholate uptake after 90 mins by scintillation counting analysis; type: cell-based
T1 sequence (Q12908 whole entry): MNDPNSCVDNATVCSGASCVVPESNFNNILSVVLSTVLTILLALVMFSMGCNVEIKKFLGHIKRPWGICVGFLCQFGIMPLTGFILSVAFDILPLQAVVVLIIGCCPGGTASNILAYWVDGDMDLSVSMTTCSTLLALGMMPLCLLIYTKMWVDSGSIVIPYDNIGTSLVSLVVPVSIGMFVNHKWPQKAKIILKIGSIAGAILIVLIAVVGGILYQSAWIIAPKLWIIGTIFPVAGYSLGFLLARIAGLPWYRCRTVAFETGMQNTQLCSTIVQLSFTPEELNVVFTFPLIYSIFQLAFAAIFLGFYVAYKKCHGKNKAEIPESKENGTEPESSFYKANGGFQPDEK

[9] = target: T2, Ileal sodium/bile acid cotransporter (Rattus norvegicus, UniProt Q62633); assay: Inhibition of rat ASBT expressed in HEK293 cells assessed as inhibition of [3H]-taurocholate uptake after 90 mins by scintillation counting analysis; type: cell-based
T2 sequence (Q62633 whole entry): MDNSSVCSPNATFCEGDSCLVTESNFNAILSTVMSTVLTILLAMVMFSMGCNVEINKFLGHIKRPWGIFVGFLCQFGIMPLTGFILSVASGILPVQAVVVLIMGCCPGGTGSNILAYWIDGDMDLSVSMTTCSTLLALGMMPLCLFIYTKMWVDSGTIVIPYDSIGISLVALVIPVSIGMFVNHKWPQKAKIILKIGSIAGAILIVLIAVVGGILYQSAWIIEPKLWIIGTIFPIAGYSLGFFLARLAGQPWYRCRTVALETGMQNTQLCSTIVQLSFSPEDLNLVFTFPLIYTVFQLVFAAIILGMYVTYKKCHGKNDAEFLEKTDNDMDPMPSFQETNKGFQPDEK

[10] = target: T3, Ileal sodium/bile acid cotransporter (Mus musculus, UniProt P70172); assay: Inhibition of mouse ASBT expressed in HEK293 cells assessed as inhibition of [3H]-taurocholate uptake after 90 mins by scintillation counting analysis; type: cell-based
T3 sequence (P70172 whole entry): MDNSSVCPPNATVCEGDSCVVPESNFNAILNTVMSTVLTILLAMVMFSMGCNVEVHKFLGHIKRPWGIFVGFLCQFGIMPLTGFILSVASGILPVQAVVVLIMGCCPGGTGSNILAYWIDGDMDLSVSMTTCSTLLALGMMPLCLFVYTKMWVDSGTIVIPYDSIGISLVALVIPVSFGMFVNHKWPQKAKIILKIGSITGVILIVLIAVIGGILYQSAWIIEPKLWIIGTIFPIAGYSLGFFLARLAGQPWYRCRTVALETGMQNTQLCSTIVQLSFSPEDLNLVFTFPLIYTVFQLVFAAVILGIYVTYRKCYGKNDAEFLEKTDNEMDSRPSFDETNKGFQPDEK

Papp at 1 h, 3 µM [1] [×10⁻⁶ cm/s] | Cmax [3] [ng/mL] | Cmax [7] [ng/mL] | IC50 [8] [nM] | SMILES | further results
4.3 | – | – | – | CCCC[C@]1(CC)CS(=O)(=O)c2cc(C(=O)NCC(C)(C)C(=O)O)c(OC)cc2[C@@H](c2ccccc2)N1 | –
0.5 | 12 | 24 | – | CCCC[C@]1(CC)CS(=O)(=O)c2cc(CN[C@@H](CO)C(=O)O)c(OC)cc2[C@@H](c2ccccc2)N1 | ED50 (Mus musculus [2]): 0.012 mg/kg; Efficacy (Mus musculus [4]): 47%; half-life [5]: 8 h; dose excreted [6]: 63%
0.8 | – | – | – | CCCC[C@]1(CC)CS(=O)(=O)c2cc(CN(CCS(=O)(=O)O)CCS(=O)(=O)O)c(OC)cc2[C@@H](c2ccccc2)N1 | –
30.3 | – | – | 13 | CCCC[C@]1(CC)CS(=O)(=O)c2cc(OCCCC(=O)O)c(OC)cc2[C@@H](c2ccccc2)N1 | –
1 | 7 | – | – | CCCC[C@]1(CC)CS(=O)(=O)c2cc(CNCCS(=O)(=O)O)c(OC)cc2[C@@H](c2ccccc2)N1 | ED50 (Mus musculus [2]): 2.7 mg/kg; Efficacy (Mus musculus [4]): 73%; half-life [5]: > 12 h; IC50 [9]: 2.3 nM; dose excreted [6]: 100%; IC50 [10]: 0.9 nM
0.4 | 56 | 43 | 245 | CCCC[C@]1(CC)CS(=O)(=O)c2cc(CN(CC(=O)O)CC(=O)O)c(OC)cc2[C@@H](c2ccccc2)N1 | –
1 | 224 | 1 | – | CCCC[C@]1(CC)CS(=O)(=O)c2cc(CN(C)CC(=O)O)c(OC)cc2[C@@H](c2ccccc2)N1 | –
1 | 260 | 7 | 133 | CCCC[C@]1(CC)CS(=O)(=O)c2cc(OCCCP(=O)(O)O)c(OC)cc2[C@@H](c2ccccc2)N1 | –
38.3 | – | – | – | CCCC[C@]1(CC)CS(=O)(=O)c2cc(CCC(=O)O)c(OC)cc2[C@@H](c2ccccc2)N1 | –
0.3 | – | – | – | CCCC[C@]1(CC)CS(=O)(=O)c2cc(CNC(=O)CP(=O)(O)O)c(OC)cc2[C@@H](c2ccccc2)N1 | –
– | 87 | – | – | CCCC[C@]1(CC)CS(=O)(=O)c2cc(CNC(=O)C(=O)O)c(OC)cc2[C@@H](c2ccccc2)N1 | –
1 | 1460 | 26 | 34 | CCCC[C@]1(CC)CS(=O)(=O)c2cc(OCC(=O)O)c(OC)cc2[C@@H](c2ccccc2)N1 | –
1.2 | 220 | 7 | 4 | CCCC[C@]1(CC)CS(=O)(=O)c2cc(OCCS(=O)(=O)O)c(OC)cc2[C@@H](c2ccccc2)N1 | –
– | – | – | 367 | CCCC[C@]1(CC)CS(=O)(=O)c2cc(CN(C)CCC(=O)O)c(OC)cc2[C@@H](c2ccccc2)N1 | –
– | – | – | > 3000 | CCCC[C@]1(CC)CS(=O)(=O)c2cc(CN(CP(=O)(O)O)CP(=O)(O)O)c(OC)cc2[C@@H](c2ccccc2)N1 | –
0.8 | 82 | 16 | 44 | CCCC[C@]1(CC)CS(=O)(=O)c2cc(OCCP(=O)(O)O)c(OC)cc2[C@@H](c2ccccc2)N1 | –
0.4 | 132 | 38 | – | CCCC[C@]1(CC)CS(=O)(=O)c2cc(C(=O)NCCS(=O)(=O)O)c(OC)cc2[C@@H](c2ccccc2)N1 | –

Papp at 1 h, 3 µM [1] [×10⁻⁶ cm/s] | Cmax [3] [ng/mL] | Cmax [7] [ng/mL] | IC50 [8] [nM] | SMILES | further results
– | – | – | 900 | CCCC[C@]1(CC)CS(=O)(=O)c2cc(OCP(=O)(O)O)c(OC)cc2[C@@H](c2ccccc2)N1 | –
– | – | – | > 3000 | CCCC[C@]1(CC)CS(=O)(=O)c2cc(CCC(=O)NC(CC(=O)O)CC(=O)O)c(OC)cc2[C@@H](c2ccccc2)N1 | –
1.2 | – | – | – | CCCC[C@]1(CC)CS(=O)(=O)c2cc(CCP(=O)(O)O)c(OC)cc2[C@@H](c2ccccc2)N1 | –
0.8 | 289 | 1 | 50 | CCCC[C@]1(CC)CS(=O)(=O)c2cc(OCCCS(=O)(=O)O)c(OC)cc2[C@@H](c2ccccc2)N1 | –
34.2 | – | – | – | CCCC[C@]1(CC)CS(=O)(=O)c2cc(CCCC(=O)O)c(OC)cc2[C@@H](c2ccccc2)N1 | –
0.7 | – | – | – | CCCC[C@]1(CC)CS(=O)(=O)c2cc(CCC(=O)NCS(=O)(=O)O)c(OC)cc2[C@@H](c2ccccc2)N1 | –
– | – | – | > 3000 | CCCC[C@]1(CC)CS(=O)(=O)c2cc(CNCP(=O)(O)O)c(OC)cc2[C@@H](c2ccccc2)N1 | –
0.7 | 92 | 4 | – | CCCC[C@]1(CC)CS(=O)(=O)c2cc(C(=O)NCS(=O)(=O)O)c(OC)cc2[C@@H](c2ccccc2)N1 | –
0.7 | – | – | – | CCCC[C@]1(CC)CS(=O)(=O)c2cc(CCCS(=O)(=O)O)c(OC)cc2[C@@H](c2ccccc2)N1 | –
0.7 | – | – | – | CCCC[C@]1(CC)CS(=O)(=O)c2cc(CCCP(=O)(O)O)c(OC)cc2[C@@H](c2ccccc2)N1 | –
0.6 | 93 | 1 | – | CCCC[C@]1(CC)CS(=O)(=O)c2cc(CN[C@@H](CC(=O)O)C(=O)O)c(OC)cc2[C@@H](c2ccccc2)N1 | –
0.5 | 333 | 19 | > 3000 | CCCC[C@]1(CC)CS(=O)(=O)c2cc(C(CC(=O)O)CC(=O)O)c(OC)cc2[C@@H](c2ccccc2)N1 | –
0.9 | 170 | 3 | – | CCCC[C@]1(CC)CS(=O)(=O)c2cc(CS(=O)(=O)O)c(OC)cc2[C@@H](c2ccccc2)N1 | –
1.2 | – | – | – | CCCC[C@]1(CC)CS(=O)(=O)c2cc(CCC(=O)NCC(=O)O)c(OC)cc2[C@@H](c2ccccc2)N1 | –
0.7 | 11 | 1 | – | CCCC[C@]1(CC)CS(=O)(=O)c2cc(CN[C@H](CC(=O)O)C(=O)O)c(OC)cc2[C@@H](c2ccccc2)N1 | ED50 (Mus musculus [2]): > 1 mg/kg; Efficacy (Mus musculus [4]): 70%; dose excreted [6]: 100%
1.9 | 122 | 26 | – | CCCC[C@]1(CC)CS(=O)(=O)c2cc(CNC(=O)CS(=O)(=O)O)c(OC)cc2[C@@H](c2ccccc2)N1 | –
– | – | – | > 3000 | CCCC[C@]1(CC)CS(=O)(=O)c2cc(CNC(=O)CNC(CC(=O)O)CC(=O)O)c(OC)cc2[C@@H](c2ccccc2)N1 | –

SMILES | Papp at 1 h, 3 µM [1] [×10⁻⁶ cm/s] | Cmax [3] [ng/mL] | Cmax [7] [ng/mL] | IC50 [8] [nM] | further results
CCCC[C@]1(CC)CS(=O)(=O)c2cc(CN3CCC[C@H]3C(=O)O)c(OC)cc2[C@@H](c2ccccc2)N1 | – | – | – | > 3000 | –
